# Assay results pooled from the literature.
# Lines come from different studies, so protocols differ.
# Organism: Escherichia coli
# Effect on: microbial growth
SMILES,technique,cells,strain,time,pH,setting,MIC
COc1cc(C(=O)Nc2ccc(C(=O)N[C@@H](CC(N)=O)C(=O)Nc3ccc(C(=O)Nc4ccc(C(=O)Nc5ccc(C(=O)O)cc5)c(O)c4OC(C)C)cc3)cc2)ccc1C#N,,,DSM1116,,,,< 0.03 µg/mL
O=C(CCCCCCCC[P+](c1ccccc1)(c1ccccc1)c1ccccc1)Nc1cc(O)c(O)c(O)c1.[Br-],broth dilution,,ATCC25922,18 h,,,> 32 µg/mL
CC(C)Oc1c(NC(=O)c2ccc(NC(=O)[C@H](CC(N)=O)NC(=O)c3ccc(NC(=O)c4ccc(C#N)cc4)cc3)cc2)ccc(C(=O)Nc2cc(C(=O)O)n(C)c2)c1O,,,DSM1116,,,,0.5 µg/mL
CC(=O)NCN1N=C(C)C(=NNn2c(-c3ccccc3)nc3ccccc3c2=O)C1=O,broth dilution,,,24 h,,,59.9 µM
CC(NCCCN)c1cc2cc(Br)ccc2[nH]1 (centres unmarked),broth dilution,,ATCC25922,,,,128 µg/mL
C[C@@H](O)[C@H]1C(=O)N2C(C(=O)O)=C(S[C@@H]3CN[C@H](C(=O)N(C)C)C3)[C@H](C)[C@H]12,broth dilution,,KCTC1682,16 h,,,0.5 µM
Cc1c(CN(C)C(=O)/C=C/c2cnc3c(c2)CC(CCN)C(=O)N3)oc2ccccc12.Cl (centres unmarked),broth dilution,,MG1655,,,clinical isolate,8 µg/mL
CNC(C)C1CCC(N)C(OC2C(N)CC(N)C(OC3OCC(C)(O)C(NC)C3O)C2O)O1 (centres unmarked),broth dilution,K12,K12,,pH 7,,0.25 µg/mL
CCCCCCC/C=C/C(=O)N1C(=O)/C(=C(/C)O)C(=O)C1CCCCN (centres unmarked),,K12,K12,,,,> 200 µg/mL
N=C(N)c1cccc(OCCCCCOc2cccc(C(=N)N)c2)c1,,,BW25113,,,,> 200 µg/mL
CC(C)Oc1c(NC(=O)c2ccc(NC(=O)[C@H](CC(N)=O)NC(=O)c3ccc(NC(=O)c4ccc(C#N)cc4)cc3)cc2)ccc(C(=O)Nc2ccc(C(=O)O)cc2)c1O,,,DSM1116,,,,0.5 µg/mL
CCCCCCC/C=C/C(=O)N1C(=O)/C(=C(\O)c2ccccc2)C(=O)C1CC(C)C (centres unmarked),,K12,K12,,,,> 200 µg/mL
Clc1ccc(-c2nc3ccccc3[nH]2)c(Cl)c1,broth dilution,,ATCC25922,,,,128 µg/mL
O=C(O)c1cn(C2CC2)c2cc(N3CCNCC3)c(F)cc2c1=O,broth dilution,,ATCC10536,18 h,,,≤ 1 µg/mL
N=C(N)c1ccc(OCc2cc(COc3ccc(C(=N)N)cc3)cc(-c3ccccc3)c2)cc1,broth dilution,,W3110,,,,100 µg/mL
O=C(Nc1ncc([N+](=O)[O-])s1)c1cccc(C(F)(F)F)c1,,,,,,,< 50 µM
COc1c(C)c(OS(=O)(=O)c2ccc3ccccc3c2)c(C)c(OS(=O)(=O)c2ccc3ccccc3c2)c1C(=O)/C=C/c1ccccc1,broth dilution,,ATCC25922,,,,5000 µg/mL
CN(C)c1ccc(-c2nc3ccccc3[nH]2)cc1,broth dilution,,ATCC25922,,,,64 µg/mL
CC(C)Oc1c(NC(=O)c2ccc(NC(=O)[C@H](CC(N)=O)NC(=O)c3ccc(NC(=O)c4ccc([N+](=O)[O-])c5cccnc45)cc3)cc2)ccc(C(=O)Nc2ccc(C(=O)O)cc2)c1O,,,DSM1116,,,,0.25 µg/mL
Cc1ccc(C)n1-c1ccc(-c2nnc(-c3cccc([N+](=O)[O-])c3)[nH]2)cc1,broth dilution,,ATCC10536,18 h,,,250 µg/mL
Cc1ccc(NCc2ccc(Oc3ccccn3)cc2)cc1,,,,,,,> 25 µg/mL
N=C(N)c1cccc(OCc2ccc(COc3cccc(C(=N)N)c3)cc2)c1,,,BW25113,,,,> 200 µg/mL
Clc1cccc(NCc2ccc(Oc3ccccn3)cc2)c1,,,,,,,> 25 µg/mL
CNc1cccc2cc(C(=O)NCc3ccc(C(=O)O)cc3)c(=O)[nH]c12,broth dilution,,ATCC25922,,,,> 64 µg/mL
N=C(N)c1ccc(OCc2cc(Br)cc(COc3ccc(C(=N)N)cc3)c2)cc1,broth dilution,,W3110,,,,100 µg/mL
CCCCCCC#Cc1cncc(-c2nnc(SCc3ccc(Cl)cc3)n2C2CC2)c1,,,,,,,≥ 20 µg/mL
C/C(=C\c1ccc(C#N)cc1)C(=O)Nc1ccc(C(=O)N[C@@H](CC(N)=O)C(=O)Nc2ccc(C(=O)Nc3ccc(C(=O)Nc4ccc(C(=O)O)cc4)c(O)c3OC(C)C)cc2)cc1,,,DSM1116,,,,0.125 µg/mL
Cc1cccc(NCc2ccc(Oc3ccccn3)cc2)c1,,,,,,,> 50 µg/mL
CCCCCCC#Cc1cncc(-c2nnc(SCc3ccc(C#N)cc3)n2C)c1,,,,,,,≥ 20 µg/mL
CCCC(=O)Oc1c(C)c(O)c(C(=O)/C=C/c2ccccc2)c(OC)c1C,broth dilution,,ATCC25922,,,,5000 µg/mL
O=C(CCCCCCCC[P+](c1ccccc1)(c1ccccc1)c1ccccc1)Nc1ccc(O)c(O)c1.[Br-],broth dilution,,ATCC25922,18 h,,,> 32 µg/mL
CC(C)Oc1c(NC(=O)c2ccc(NC(=O)[C@H](CC(N)=O)NC(=O)c3ccc(NC(=O)c4ccc(C#N)cc4)cc3)cc2)ccc(C(=O)O)c1O,,,DSM1116,,,,> 64 µg/mL
CC1=NN(CNc2ccc(O)cc2)C(=O)C1=NNn1c(-c2ccccc2)nc2ccccc2c1=O,broth dilution,,,24 h,,,107 µM
CC1(C)S[C@@H]2[C@H](NC(=O)[C@H](N)c3ccccc3)C(=O)N2[C@H]1C(=O)O,broth dilution,,ATCC25922,,,,4 µg/mL
N=C(N)c1ccc(OCCCCCCCCCCCOc2ccc(C(=N)N)cc2)cc1,,,BW25113,,,,50 µg/mL
CC(C)Oc1c(NC(=O)c2ccc(NC(=O)[C@H](CC(N)=O)NC(=O)c3ccc(NC(=O)Cc4ccc(C#N)cc4)cc3)cc2)ccc(C(=O)Nc2ccc(C(=O)O)cc2)c1O,,,DSM1116,,,,1 µg/mL
COc1ccc(-c2nc3ccccc3[nH]2)cc1O,broth dilution,,ATCC25922,,,,256 µg/mL
Cc1ccc(C)n1-c1ccc(-c2n[nH]c(=S)[nH]2)cc1,broth dilution,,ATCC10536,18 h,,,8 µg/mL
O=C(Nc1ccc(F)c(Cl)c1)c1cc(Cl)ccc1O,broth dilution,,ATCC25922,,,,> 64 µg/mL
CC1=NN(CNC(=O)c2ccccc2)C(=O)C1=NNn1c(-c2ccccc2)nc2ccccc2c1=O,broth dilution,,,24 h,,,51.9 µM
Cc1cccc2nc(-c3ccc([N+](=O)[O-])o3)[nH]c12,broth dilution,,ATTC25922,,,,4 µg/mL
C=CCn1c(-c2ccc([N+](=O)[O-])cc2)nc2ccccc21,broth dilution,,ATCC25922,,,,64 µg/mL
N=C(N)c1cccc(OCc2cccc(COc3cccc(C(=N)N)c3)c2)c1,broth dilution,,BW25113,,,,> 200 µg/mL
C[C@H]1COc2c(N3CCN(C)CC3)c(F)cc3c(=O)c(C(=O)O)cn1c23,broth dilution,,ATCC25922,,,,0.25 µg/mL
Cc1ccc2nc(-c3ccc([N+](=O)[O-])cc3)n(Cc3ccccc3Cl)c2c1,broth dilution,,ATCC25922,,,,32 µg/mL
CC(C)Oc1c(NC(=O)c2ccc(NC(=O)[C@H](CC(N)=O)NC(=O)c3ccc(NC(=O)c4ccc([N+](=O)[O-])c(OC(C)C)c4O)cc3)cc2)ccc(C(=O)Nc2ccc(C(=O)O)cc2)c1O,,,DSM1116,,,,> 64 µg/mL
O=C(O)c1cn(C2CC2)c2cc(N3CCNCC3)c(F)cc2c1=O,broth dilution,,ATCC25922,,,,16 µg/mL
N=C(N)c1ccc(OCc2cccc(COc3ccc(C(=N)N)cc3)c2)cc1,broth dilution,,ATCC25922,,,,200 µg/mL
COc1cccc(-c2nc3ccccc3[nH]2)c1,broth dilution,,ATCC25922,,,,256 µg/mL
COc1c(C)c(OC(=O)c2ccccc2)c(C)c(O)c1C(=O)/C=C/c1ccccc1,broth dilution,,ATCC25922,,,,5000 µg/mL
C=CCn1c(-c2ccc([N+](=O)[O-])cc2)nc2ccc(C)cc21,broth dilution,,ATCC25922,,,,64 µg/mL
N=C(N)c1ccc(OCCCCCOc2ccc(C(=N)N)cc2)cc1,broth dilution,,W3110,,,,> 200 µg/mL
CCCCCCC/C=C/C(=O)N1C(=O)/C(=C(/C)O)C(=O)C1CCC(=O)O (centres unmarked),,K12,K12,,,,> 200 µg/mL
